Activity calls are given as the source filed them. The calls are words filed in the database; no cut-off is given here.

These results are taken from ChEMBL document CHEMBL4422671, “New Quinolylnitrones for Stroke Therapy: Antioxidant and Neuroprotective ( Z)- N- tert-Butyl-1-(2-chloro-6-methoxyquinolin-3-yl)methanimine Oxide as a New Lead-Compound for Ischemic Stroke Treatment” (J Med Chem, 2019).

A short description of experiment [1]: Antioxidant activity assessed as superoxide anion scavenging activity at 0.1 mM pH 7.4 after 10 mins by NBT assay. Type of experiment: functional. Summed up:
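Superoxide generated by xanthine/xanthine oxidase (0.07 U/mL) in 0.1 M phosphate buffer pH 7.4 containing NBT and compound at 0.1 mM final. After 10 min at rt, absorbance read at 560 nm. Caffeic acid as standard.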

Experiment [2] relates to Mus musculus. Description: Neuroprotective activity in C57BL/6 mouse model of ischemia-induced cerebral ischemia model assessed as reduction in apoptosis in cortical region at 40 mg/kg, ip administered at onset of reperfusion period and measured at 5 days reperfusion post ischemia by TUNNEL assay relative to control. Type of experiment: functional, organism-based.
In experiment [3] the test system is Mus musculus. Kind of experiment: Neuroprotective activity in C57BL/6 mouse model of ischemia-induced cerebral ischemia model assessed as reduction in apoptosis in hippocampal CA1 region at 40 mg/kg, ip administered at onset of reperfusion period and measured at 5 days reperfusion post ischemia by TUNNEL assay relative to control. Type of experiment: functional, organism-based.

Experiment [4] in a line: Antioxidant activity assessed as ABTS radical cation scavenging activity by measuring trolox equivalents at 10 uL after 1 min. Type of experiment: functional. In outline: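 ABTS radical cation made from 2 mM aqueous ABTS plus 0.17 mM potassium persulfate in 20 mM phosphate buffer pH 7.4, kept 12–16 h dark at rt. Diluted with ethanol to A734 0.70, then mixed with 10 μL compound from 10 mM stock. Absorbance read at rt 1 min after mixing. Trolox as standard.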

Experiment [5] in a line: Neuroprotective activity against oxygen-glucose deprivation-induced cell death in Sprague-Dawley rat primary neuronal cells assessed as cell viability at 250 uM treated at onset of recovery period and measured at 24 hrs of recovery by MTT assay relative to control. Type of experiment: functional. As to conditions: Primary neuron, read-out: Activity. In outline:
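Rat cortical neurons from E16–17 Sprague-Dawley embryos, used at 6–7 days in serum-free medium. OGD: glucose-free medium bubbled with 95% N2/5% CO2, <0.1% O2, 6.5% CO2, 37 °C, 4 h. Compound added at start of 24 h normoxic recovery. Viability by MTT (0.2 mg/mL, 1.5 h), lysis with HCl/SDS, read at 595/690 nm, relative to 100% control. Four to eight culture batches, each in quadruplicate.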
Background: Formazan colour is commonly taken as a measure of viable cells.

Experiment [6] is described as follows: Antioxidant activity assessed as DPPH free radical scavenging activity at 0.1 mM measured after 20 to 60 mins. Type of experiment: functional. Summed up: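 DPPH 0.1 mM in absolute ethanol with compound at 0.1 mM final (from DMSO). Absorbance at 517 nm recorded after 20 and 60 min at rt. NDGA as standard.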
The test system of experiment [7] is Mus musculus. Description: Neuroprotective activity in C57BL/6 mouse model of ischemia-induced cerebral ischemia model assessed reduction in neuronal cell death in hippocampal CA1 region at 40 mg/kg, ip administered at onset of reperfusion period and measured at 5 days reperfusion post ischemia by Fluoro-Jade-staining assay based relative to control. Type of experiment: functional, organism-based.

The test system of experiment [8] is Mus musculus. Description: Neuroprotective activity in C57BL/6 mouse model of transient middle cerebral artery occlusion-induced ttransient focal cerebral ischemia assessed decrease in motor deficit by measuring improvement in grip strength at 40 mg/kg, ip measured after 48 hrs post dose by grip strength Test. Type of experiment: functional. On the set-up: scale not given: the % may be the effect or the level left.

Experiment [9] in a line: Antioxidant activity assessed as inhibition of linoleic acid peroxidation activity at 10 uL. Type of experiment: functional. In outline:
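AAPH-initiated peroxidation of sodium linoleate dispersion (16 mM, 10 μL) in 0.05 M phosphate buffer pH 7.4 at 37 °C under air. Initiator was 50 μL of 40 mM AAPH, with 10 μL compound added. Conjugated diene hydroperoxide followed at 234 nm. Trolox as reference.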

The next experiment deals with Lipoxygenase (Glycine max, UniProt Q39829). Kind of experiment: Inhibition of soybean lipoxygenase using sodium linoleate as substrate by UV-based analysis. Summed up: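 Soybean lipoxygenase (enzyme 1/9 ×10⁻⁴ w/v in saline) incubated at rt with 0.1 mM sodium linoleate and compound in DMSO, at several concentrations from 1 to 100 µM diluted from 10 mM stock. Conversion to 13-hydroperoxylinoleic acid recorded at 234 nm; IC50 derived. NDGA as reference inhibitor.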

In experiment [10] the test system is Mus musculus. Description: Neuroprotective activity in C57BL/6 mouse model of ischemia-induced cerebral ischemia model assessed reduction in neuronal cell death in cortical region at 40 mg/kg, ip administered at onset of reperfusion period and measured at 5 days reperfusion post ischemia by Fluoro-Jade-staining assay based relative to control. Type of experiment: functional, organism-based.

In experiment [11] the test system is Mus musculus. Kind of experiment: Neuroprotective activity in C57BL/6 mouse model of ischemia-induced cerebral ischemia model assessed reduction in neurodeficit score at 40 mg/kg, ip administered at onset of reperfusion period and measured at 5 days reperfusion post ischemia. Type of experiment: functional, organism-based.
Experiment [12] is described as follows: Antiinflammatory activity assessed as NO release at 100 uM after 60 mins in presence of L-cysteine by Griess reagent-based relative to control. Type of experiment: functional. In outline:
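NO-release test: compound at 100 μM final (from DMSO) in 50 mM phosphate buffer pH 7.4 containing 1 mM L-cysteine, 60 min at 37 °C. Reaction mixture then treated with Griess reagent, left 10 min at rt, absorbance read at 540 nm. Sodium nitroprusside as standard. Mean of three to four determinations.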
Background: Nitrite, measured by Griess reagent, commonly stands in for NO production.

A short description of experiment [13]: Antioxidant activity assessed as hydroxyl radical scavenging activity at 0.1 mM measured after 30 mins. Type of experiment: functional. Summed up: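 Hydroxyl radicals from Fe3+/ascorbic acid: EDTA 0.1 mM, Fe3+ 167 μM, DMSO 33 mM, compound 0.1 mM and ascorbic acid 10 mM in 50 mM phosphate buffer pH 7.4. Incubated 37 °C for 30 min, stopped with 17% w/v TCA. Read-out is inhibition of formaldehyde formation, given as % scavenging. Trolox as reference.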

The test system of experiment [14] is Mus musculus. Description: Neuroprotective activity in C57BL/6 mouse model of transient middle cerebral artery occlusion-induced ttransient focal cerebral ischemia assessed decrease in size of ischemic lesion at 40 mg/kg, ip measured after 48 hrs post dose relative to control. Type of experiment: functional, organism-based.

Take `CC(C)(C)/[N+]([O-])=C/c1ccc(S(=O)(=O)[O-])cc1S(=O)(=O)[O-].[Na+].[Na+]`: the result (in experiment [1]; with Mus musculus [2]; in the experiment with Mus musculus [3]; in experiment [4]; in experiment [6]; in the experiment with Mus musculus [7]) was inactive. Further, the outcome (in [9]; with Mus musculus [10]; with Mus musculus [14]) was inactive. Further, the viability at 250 µM in experiment [5] turned out to be 52.9%. Besides, the Activity worked out at 20.7% with Mus musculus [8], 1% in experiment [12] and 94% in experiment [13]. It took 57.5 µM to reach half-maximal inhibition against Lipoxygenase (IC50). In addition, the result with Mus musculus [11] was Active.

In general, IC50 refers to the concentration needed to halve the response being measured.
